Source: PubChem
Rce1 inhib – inhibitors of yeast Ras-converting enzyme. Q03530. yeast membranes, quenched prenylated peptide cleavage fluorescence. calls only. 290,000 tested, 0.27% active. AID 2563;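 active = fall in fluorescence gain of 50% or more versus controls, with final raw signal at or below 3038400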;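 also: plate controls were neutral control wells for no effect and wells lacking membranes for full effect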
Fh CTSL1 inh – counter-screen for PFM18AAP inhibitors: inhibitors of F. hepatica cathepsin L1 | recombinant F. hepatica cathepsin L1, Z-Leu-Arg-MCA fluorescence | inhibition, % at 5.96 µM | 300,000 tested, 0.49% active;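 active = inhibition above the mean of all tested compounds plus 3 SD, set per screening campaign, cut at about 17% in these data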;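 also: 0% = plate median of test compound wells and 100% = 1 µM Z-Phe-Ala-diazomethylketone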
thrombin 1536 – inhibitors of human thrombin | P00734 | alpha-thrombin, Boc-VPR-AMC fluorogenic substrate cleavage | inhibition, % at 5 µM | 220,000 tested, 0.26% active;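 active = inhibition at or above 40%; inactive = inhibition below 40%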;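 also: 0% = enzyme with no compound and 100% = wells without enzyme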
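System: human alpha-thrombin protein; Compound dosing: one concentration per compound, 5 µM, with 0.2% DMSO; Timing: reaction at room temperature; Technique: AMC fluorescence, 355/460 nm; Controls: enzyme without compound as high, wells lacking enzyme as low.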
hK5 inh – blocks human kallikrein 5 protease activity; recombinant hK5, fluorogenic AMC substrate cleavage; Q9Y337; 210,000 tested, 0.59% active; inhibition, % at 5 µM; AID 873;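 active = inhibition of 40% or more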;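 also: 0% = enzyme controls without compound and 100% = no-enzyme blanks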
FXIa inh – blocks human coagulation factor XIa protease activity. 220,000 tested, 0.14% active. P03951. AID 798. inhibition, % at 5 µM. purified FXIa, Boc-Glu-Ala-Arg-AMC fluorogenic substrate;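 active = inhibition of at least 40%; inactive = inhibition below 40%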;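 also: fluorescence of freed AMC excited at 355 nm; 0% = enzyme without compound and 100% = no enzyme blank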
FXIIa inh – factor XIIa (human) inhibition; purified FXIIa, Boc-QGR-AMC fluorogenic substrate, 2 h; inhibition, % at 5 µM; 220,000 tested, 0.3% active; AID 800; in the data active = inhibition above about 40%;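 also: 0% = enzyme with no compound and 100% = blank without enzyme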
Target sequence (P00748 20-372 limits assumed): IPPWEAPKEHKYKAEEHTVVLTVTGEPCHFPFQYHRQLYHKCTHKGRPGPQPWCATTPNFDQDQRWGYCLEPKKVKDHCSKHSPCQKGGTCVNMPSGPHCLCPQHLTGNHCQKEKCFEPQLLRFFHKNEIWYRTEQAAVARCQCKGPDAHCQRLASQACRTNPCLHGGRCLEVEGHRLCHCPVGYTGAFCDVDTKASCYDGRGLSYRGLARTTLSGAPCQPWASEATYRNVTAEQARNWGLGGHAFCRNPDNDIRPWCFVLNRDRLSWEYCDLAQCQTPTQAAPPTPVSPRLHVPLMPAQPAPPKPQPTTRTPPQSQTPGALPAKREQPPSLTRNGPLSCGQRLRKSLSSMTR
Target sequence (P00748 373-615 limits assumed): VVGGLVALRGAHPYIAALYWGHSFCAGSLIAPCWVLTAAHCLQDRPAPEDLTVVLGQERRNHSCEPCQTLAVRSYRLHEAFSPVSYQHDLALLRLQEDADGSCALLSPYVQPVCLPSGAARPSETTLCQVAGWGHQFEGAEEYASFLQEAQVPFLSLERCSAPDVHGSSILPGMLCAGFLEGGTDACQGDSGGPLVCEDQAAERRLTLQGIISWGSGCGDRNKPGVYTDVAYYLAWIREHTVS
The depositor's hits bear a star; ! = repeats disagree. Hits are enriched below; roughly 1.4% of the tested compounds scored in any of these assays.

Screening CN(CCO)c1ccc(-c2nn(C)c(=O)c3ccccc23)cc1[N+](=O)[O-] returned Rce1 inhib inactive, Fh CTSL1 inh -1, thrombin 1536 1, hK5 inh -1, FXIa inh 3 and FXIIa inh 12.
Screening CC(=O)NC1C(=O)N(C)c2ccc(Br)cc21 (stereo unspecified) returned Rce1 inhib inactive, Fh CTSL1 inh -2, thrombin 1536 15, hK5 inh 45*, FXIa inh 16 and FXIIa inh 21.
Screening COc1cccc(/C=N/NC(=O)CCn2cnc3ccccc32)c1 returned Rce1 inhib inactive, Fh CTSL1 inh 4, thrombin 1536 -7, hK5 inh -5, FXIa inh -5 and FXIIa inh -3.
`COc1ccccc1-c1nnc(Sc2nc([N+](=O)[O-])nn2C)o1` gave Rce1 inhib inactive, Fh CTSL1 inh 77*, thrombin 1536 -11, hK5 inh -19, FXIa inh -17 and FXIIa inh -31.
Screening CCCn1c(C2CCCN2c2nc(-c3cccc(Br)c3)cs2)nc2ccccc21 (stereo unspecified) returned Rce1 inhib inactive and Fh CTSL1 inh 1.
CCOC(=O)N1CCN(C(=O)CSCC(=O)Nc2nc(-c3ccc(Cl)s3)cs2)CC1 was read as Rce1 inhib inactive, Fh CTSL1 inh 4, thrombin 1536 50*, hK5 inh -5, FXIa inh 8 and FXIIa inh 15.
Screening c1ccc(C[n+]2cccc3c4ccccc4ccc32)cc1 returned Rce1 inhib active, Fh CTSL1 inh 2, thrombin 1536 -5, hK5 inh -4, FXIa inh 10 and FXIIa inh 7.
`COC(=O)Cc1ccc(OC(=O)c2cccc(S(=O)(=O)N3CCN(C)CC3)c2)cc1` gave Rce1 inhib inactive and Fh CTSL1 inh 0.
Screening N#CC1=C(N)NC(SCc2ccccc2)=C(C#N)C12CCCC2 returned Rce1 inhib inactive, Fh CTSL1 inh 2, thrombin 1536 25, hK5 inh 45*, FXIa inh 10 and FXIIa inh 19.
O=C(CCCCCNC(=O)c1ccccc1Cl)N/N=C/c1ccco1 was read as Rce1 inhib inactive, Fh CTSL1 inh -1, thrombin 1536 -12, hK5 inh 0, FXIa inh -1 and FXIIa inh 9.
For CN1CCN(C(=S)NC(=O)c2ccccc2Cl)CC1 the results were Rce1 inhib active and Fh CTSL1 inh 4.
NC(=S)N/N=C1/CCSc2ccc3ccccc3c21 was read as Rce1 inhib inactive, Fh CTSL1 inh 25*, thrombin 1536 6, hK5 inh 14, FXIa inh 2 and FXIIa inh 12.
Screening Cc1cc(C)cc(NC(=O)c2ccc(Cn3nc(C)c(Cl)c3C)o2)c1 returned Rce1 inhib inactive, Fh CTSL1 inh -4, thrombin 1536 21, hK5 inh 120*, FXIa inh 4 and FXIIa inh 31.
`Cc1cc(C)n(Cc2ccc(NC(=O)c3ccc(COc4ccccc4Br)cc3)cc2)n1` gave Rce1 inhib active, Fh CTSL1 inh -3, thrombin 1536 5, hK5 inh -9, FXIa inh 2 and FXIIa inh 9.
COC(C[C@H]1O[C@@H]1C(=O)[C@H](C)OCc1ccccc1)OC was read as Rce1 inhib inactive and Fh CTSL1 inh 74*.
`COc1ccc(C(=O)Nc2ccc(S(=O)(=O)NC(C)=O)cc2)cc1[N+](=O)[O-]` gave Rce1 inhib inactive, Fh CTSL1 inh 0, thrombin 1536 -4, hK5 inh 1, FXIa inh -1 and FXIIa inh 5.
COc1ccccc1-c1cc(C(F)(F)F)nc(S(=O)(=O)CCCC(=O)NCc2ccc(F)cc2)n1 was read as Rce1 inhib active, Fh CTSL1 inh -1, thrombin 1536 -2, hK5 inh 2, FXIa inh -2 and FXIIa inh 12.
COc1ccc(C(=O)Nc2cc(C(=O)c3ccccc3)c(C)oc2=O)cc1 was read as Rce1 inhib inactive, Fh CTSL1 inh 18*, thrombin 1536 -1, hK5 inh 0, FXIa inh -6 and FXIIa inh 9.
For O=C(CSc1nc(O)c(C2CCCCC2)c(=O)[nH]1)NCC1CCCO1 (stereo unspecified) the results were Rce1 inhib inactive, Fh CTSL1 inh 4, thrombin 1536 3, hK5 inh 2, FXIa inh 3 and FXIIa inh 8.
Screening CCCCCCn1c(NCC)nc2c1c(=O)n(C)c(=O)n2C returned Rce1 inhib inactive, Fh CTSL1 inh -1, thrombin 1536 -5, hK5 inh -7, FXIa inh -5 and FXIIa inh 5.
CCN(CC)c1cc(C)c2cc(NC(=O)CNC(C)=O)ccc2n1 was read as Rce1 inhib inactive, Fh CTSL1 inh 0, thrombin 1536 0, hK5 inh 142*, FXIa inh -8 and FXIIa inh -7.
Screening NCCc1nnc(SCC(=O)Nc2ccc(Br)cc2)o1 returned Rce1 inhib inactive and Fh CTSL1 inh 1.
For O=C(NCc1ccccc1)C1CCCN1S(=O)(=O)c1cccc2cccnc12 (stereo unspecified) the results were Rce1 inhib inactive, Fh CTSL1 inh -2, thrombin 1536 -9, hK5 inh 46*, FXIa inh -9 and FXIIa inh 1.
Screening C#CCN1C(=O)C(O)(CC(=O)/C=C/C=C/c2ccccc2)c2ccccc21 (stereo unspecified) returned Rce1 inhib inactive, Fh CTSL1 inh 39*, thrombin 1536 -31, hK5 inh -2, FXIa inh 3 and FXIIa inh 6.
For O=c1c(-c2nnc(SCc3ccc(Cl)c(Cl)c3)o2)cccn1Cc1ccccc1 the results were Rce1 inhib active, Fh CTSL1 inh 0, thrombin 1536 -11, hK5 inh -24, FXIa inh -25 and FXIIa inh -31.
`CCc1sc(C(=O)Nc2ncccc2O)cc1C` gave Rce1 inhib inactive.
Screening Cc1ccc(C(=O)n2nc(-c3ccccc3)nc2NCc2ccco2)cc1 returned Rce1 inhib inactive, Fh CTSL1 inh 2, thrombin 1536 12, hK5 inh 11, FXIa inh 5 and FXIIa inh 12.
`CN1C(=O)c2ccccc2N(C)C1c1cccs1` (stereo unspecified) gave Rce1 inhib inactive, Fh CTSL1 inh -3, thrombin 1536 -4, hK5 inh -23, FXIa inh -3 and FXIIa inh 7.
`c1ccc(-n2cnnc2SCc2cn3cccnc3n2)cc1` gave Rce1 inhib active, Fh CTSL1 inh -4, thrombin 1536 -19, hK5 inh 0, FXIa inh 15 and FXIIa inh 13.
Screening Cc1ccc(C(=O)c2c3ccccc3[n+]([O-])n2CCO)cc1 returned Rce1 inhib active and Fh CTSL1 inh -2.
CC(C)(C)c1nc(CN2CCOCC2)cc(CN2CCOCC2)c1O was read as Rce1 inhib inactive, Fh CTSL1 inh -1, thrombin 1536 0, hK5 inh -10, FXIa inh 7 and FXIIa inh 26.
